A selection: hits, their analogues and other compounds. The true share with any hit is near 2%.
XiGFP reactiv = activators of inactive X chromosome reactivation, primary screen, imaging, XiGFP fibroblasts, GFP high-content imaging, set 2; XiGFP mouse fibroblasts, % GFP-positive cells imaging, 3 d; cells co-treated with 5-aza-dC sensitizer; scaled so ellipticine positive control = 100%; activation, % at 7.58 µM; 360,000 compounds, 0.055% hits; AID 743238, 2013;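 active means mean normalized replicate activation at least 10% and every replicate at or above 10%; inconclusive means only one of the two criteria met; inactive means mean below 10% and not all replicates reach 10%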;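 further: 0% = median of on-plate neutral control wells and 100% = ellipticine 6 µM median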
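System: XiGFP fibroblasts, SV40-immortalized. Medium: DMEM plus 5-aza-dC sensitizer. Doses: single point. Timing: 3 d treatment, 15 min room-temperature fixation. Control set: ellipticine 6 µM.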
NSD2 HMT inh = NSD2 histone methyltransferase inhibitors, primary screen, biochemical, AlphaScreen, single concentration, set 2 | Histone-lysine N-methyltransferase NSD2 (Homo sapiens), O96028 | NSD2 peptide methylation, 120 min | inhibition, % at 12.5 µM | 310,000 compounds, 0.54% hits; in the data active means inhibition above about 50%
ARNT TACC3 PPI = disruptors of ARNT/TACC3 protein interaction, primary screen, biochemical, AlphaScreen, single concentration | AlphaScreen His-ARNT PAS-B/GST-TACC3 binding, luminescence; TACC3 fragment carries E629A point mutation | inhibition, % at 9.99 µM | 390,000 compounds, 0.66% hits | AID 623870, 2012;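 active means mean inhibition of replicates at least 50% and at least half of replicates each reaching 50%; inconclusive means half or more replicates reach 50% but mean below 50%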;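 further: 0% = complete ARNT plus TACC3 wells and 100% = ARNT alone without TACC3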
SR-BI uptake up = activators of SR-BI mediated DiI-HDL uptake, primary screen, ldlA[mSR-BI] CHO cells, DiI fluorescence; 3 h; 100 = double the neutral-control signal; activation, % at 12.5 µM; 320,000 compounds, 0.096% hits;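 active means mean replicate activation of at least 60% and every replicate at or above 60%; inconclusive means mean or all-replicate condition met, but not both; inactive means mean below 60% and not all replicates reaching 60%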;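 further: 0% = median plate neutral-control signal and 100% = twice that signal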
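Test system: SR-BI-overexpressing, LDLR-lacking CHO cells; Also added: labelled HDL, 10 µg/mL; Measured by: bottom-read cell fluorescence after medium removal, ex 550/em 595 nm; Timing: 3 h uptake period with compound, 37 °C; Buffer or medium: F12, 0.5% BSA, 25 mM HEPES; Doses: single compound concentration, delivered by pin transfer.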
HGIII-sPLA2 inh = human group III sPLA2 inhibitors, primary screen, biochemical, QFRET, BODIPY PC-A2 liposome substrate. Group 3 secretory phospholipase A2 (Homo sapiens), Q9NZ20. QFRET BODIPY PC-A2 liposome hydrolysis, fluorescence. inhibition, % at 12.2 µM. 370,000 compounds, 0.56% hits. AID 743126, 2013;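 active means inhibition above mean plus 3 SD of compounds lying within the high and low control bounds, cut at about 19% in these data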;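 further: 0% = median of test compound wells and 100% = no enzyme DMSO wells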
Target sequence (Q9NZ20 whole entry, looked up): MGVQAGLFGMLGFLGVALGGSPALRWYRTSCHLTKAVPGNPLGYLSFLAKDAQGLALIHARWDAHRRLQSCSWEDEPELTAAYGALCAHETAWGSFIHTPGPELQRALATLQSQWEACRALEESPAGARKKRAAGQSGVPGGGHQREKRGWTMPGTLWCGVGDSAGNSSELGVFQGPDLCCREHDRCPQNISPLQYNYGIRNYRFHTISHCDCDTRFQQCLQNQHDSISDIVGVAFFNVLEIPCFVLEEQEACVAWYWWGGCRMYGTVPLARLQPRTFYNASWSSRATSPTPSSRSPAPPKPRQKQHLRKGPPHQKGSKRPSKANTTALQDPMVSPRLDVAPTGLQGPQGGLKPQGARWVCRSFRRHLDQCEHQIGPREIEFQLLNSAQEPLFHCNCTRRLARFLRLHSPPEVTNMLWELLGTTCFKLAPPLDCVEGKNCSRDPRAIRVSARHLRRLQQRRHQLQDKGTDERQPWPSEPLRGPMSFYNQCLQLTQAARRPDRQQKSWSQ
SR-BI HDL uptake = inhibitors of SR-BI mediated HDL lipid uptake, primary screen, ldlA[mSR-BI] cells, fluorescence, single point | Scavenger receptor class B member 1 (Mus musculus), Q61009 | ldlA[mSR-BI] CHO cells, DiI-HDL uptake fluorescence, 3 h | inhibition, % at 12.5 µM | 320,000 compounds, 0.96% hits | AID 488896, 2010;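 active means mean replicate inhibition of at least 70% and a set share of replicates each scoring 70 or more; inconclusive means meets just one of the two criteria; inactive means fails both criteria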;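 further: 0% = median of neutral control wells and 100% = median of positive control wells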
hGIII sPLA2 conf = human group III sPLA2 inhibitors, confirmation, biochemical, QFRET, triplicate | 2,000 compounds, 34% hits | inhibition, % at 12.2 µM | recombinant hGIII-sPLA2, BODIPY PC-A2 QFRET fluorescence | shares compounds with HGIII-sPLA2 inh | AID 743280, 2014;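 active means mean inhibition across triplicates above the hit cutoff set in the earlier primary screen, cut at about 19% in these data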;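 further: 0% = enzyme with DMSO and 100% = DMSO wells lacking enzyme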
BODIPY interf = 535nm fluorescence optical interference, confirmation, artefact control for HGIII-sPLA2 inhibitor project, biochemical, QFRET; inhibition, % at 12.2 µM; AID 743282, 2014; shares compounds with HGIII-sPLA2 inh; 2,000 compounds, 8.5% hits; BODIPY FL product fluorescence interference;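 active means average inhibition above the solvent-only control mean plus 3 SD, cut at about 6% in these data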;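 further: 0% = DMSO with substrate plus product and 100% = DMSO with substrate alone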
BODIPY interf DR = 535nm fluorescence optical interference, dose response, artefact control for HGIII-sPLA2 inhibitor project, biochemical, QFRET | shares compounds with HGIII-sPLA2 inh | BODIPY FL product fluorescence interference, cell-free | IC50, µM | 240 tested, under 10 active;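 active means IC50 at or below 10 µM; inactive means IC50 above 10 µM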
The depositor's hits bear a star.

Cc1ccccc1NC(=O)NNC(=O)c1ccc2ccccc2c1O was read as XiGFP reactiv 0, NSD2 HMT inh 2, ARNT TACC3 PPI 6, SR-BI uptake up -22, HGIII-sPLA2 inh 39*, SR-BI HDL uptake 22, hGIII sPLA2 conf 28*, BODIPY interf 1 and BODIPY interf DR >122.
Cc1cc(/C=C2\SC(=S)N(Cc3ccco3)C2=O)c(C)n1-c1cccnc1 was read as NSD2 HMT inh 23, ARNT TACC3 PPI -7, SR-BI uptake up 43, HGIII-sPLA2 inh -3 and SR-BI HDL uptake -43.
CCCCNC(=O)c1c(N)[nH]c(C(=O)c2ccccc2)c1-c1ccccn1 was read as XiGFP reactiv 0, HGIII-sPLA2 inh 19*, hGIII sPLA2 conf 9 and BODIPY interf -9.
`Cc1ccc(-c2nnc(SCC(=O)Nc3ccc4c(c3)OCCO4)n2-c2ccc(C)cc2)cc1` gave NSD2 HMT inh 1, HGIII-sPLA2 inh 21*, hGIII sPLA2 conf -15 and BODIPY interf -23.
C=CCNC(=O)C1CC(=O)N(c2ccc(Br)cc2)C1 (configuration not stated) was read as NSD2 HMT inh 1, ARNT TACC3 PPI -9, SR-BI uptake up 19, HGIII-sPLA2 inh -3 and SR-BI HDL uptake -19.
`COC(=O)c1cc(NC(=O)CC2SC(=Nc3ccccc3)N(CCc3c[nH]c4ccccc34)C2=O)cc(C(=O)OC)c1` (configuration not stated) gave ARNT TACC3 PPI 0, SR-BI uptake up -35, HGIII-sPLA2 inh -18 and SR-BI HDL uptake 35.
`COc1ccc(N2CCN(C(=S)Nc3cc(C)ccc3C)CC2)cc1` gave ARNT TACC3 PPI -6, SR-BI uptake up -5, HGIII-sPLA2 inh 21*, SR-BI HDL uptake 5, hGIII sPLA2 conf 15 and BODIPY interf -6.
CNC(=S)NNc1nc(-c2ccccc2)c2cc(Cl)ccc2n1 was read as XiGFP reactiv 0, NSD2 HMT inh 2, ARNT TACC3 PPI 7, SR-BI uptake up -20, HGIII-sPLA2 inh 13 and SR-BI HDL uptake 20.
CCNC(=S)NNC(=S)NCc1ccccc1 was read as XiGFP reactiv 0, NSD2 HMT inh -2, ARNT TACC3 PPI -1, SR-BI uptake up 25, HGIII-sPLA2 inh 21*, SR-BI HDL uptake -25, hGIII sPLA2 conf 39*, BODIPY interf -3 and BODIPY interf DR >122.
Screening O=C(Nc1cc2c(ccc3ccccc32)oc1=O)C1CCCCC1 returned NSD2 HMT inh 22, ARNT TACC3 PPI -3, SR-BI uptake up 30, HGIII-sPLA2 inh 23*, SR-BI HDL uptake -30, hGIII sPLA2 conf -3 and BODIPY interf -4.
`CCOc1ccc(-c2c(C(=O)N/N=C/c3ccc(C)cc3)nnn2-c2nonc2N)cc1` gave XiGFP reactiv 0, NSD2 HMT inh -1, ARNT TACC3 PPI -3, SR-BI uptake up -44, HGIII-sPLA2 inh -17 and SR-BI HDL uptake 44.
Cc1cccc(/C=N/NC(=O)c2cccc(NC(=O)c3ccccc3)c2)n1 was read as XiGFP reactiv 0, NSD2 HMT inh -1, ARNT TACC3 PPI 43, SR-BI uptake up -42, HGIII-sPLA2 inh -6 and SR-BI HDL uptake 42.
Screening COc1cccc(NC(=O)CSc2nc3n[nH]c(C)c3c(=N)n2-c2cccc(OC)c2)c1 returned NSD2 HMT inh -1, ARNT TACC3 PPI 4, SR-BI uptake up -16, HGIII-sPLA2 inh -17 and SR-BI HDL uptake 16.
`CC(C)n1nnnc1C1c2ccccc2C(=O)N1CCCn1ccnc1` (configuration not stated) gave XiGFP reactiv 1 and HGIII-sPLA2 inh 4.
Screening CN(C)c1ccc(/C=N/NC(=S)NCc2ccco2)cc1 returned XiGFP reactiv 0, NSD2 HMT inh 2, ARNT TACC3 PPI 12, SR-BI uptake up 21, HGIII-sPLA2 inh 26*, SR-BI HDL uptake -21, hGIII sPLA2 conf 14 and BODIPY interf -4.
`CC(C)Sc1cc(N2CCCC2)nc(-c2ccccc2Cl)n1` gave XiGFP reactiv 0, NSD2 HMT inh -5, ARNT TACC3 PPI -11, SR-BI uptake up -39, HGIII-sPLA2 inh 22*, SR-BI HDL uptake 39, hGIII sPLA2 conf 3 and BODIPY interf -7.
For O=C(CN1CCCCC1)NCCNC(=O)CN1CCCCC1 the results were NSD2 HMT inh -2, ARNT TACC3 PPI -3, SR-BI uptake up 21, HGIII-sPLA2 inh -2 and SR-BI HDL uptake -21.
For CCCCC(=O)Nc1ccc(NC(=S)NC(=O)c2ccco2)cc1OC the results were XiGFP reactiv 0, NSD2 HMT inh 0, ARNT TACC3 PPI 1, SR-BI uptake up -48, HGIII-sPLA2 inh 31*, SR-BI HDL uptake 48, hGIII sPLA2 conf 18 and BODIPY interf -9.
`CSCCOC(=O)c1[nH]c2c(c1C)C(=O)CC(c1ccco1)C2` (configuration not stated) gave XiGFP reactiv 1, ARNT TACC3 PPI 0, SR-BI uptake up -29, HGIII-sPLA2 inh -4 and SR-BI HDL uptake 29.
`Cc1ccc2[nH]c(-c3cccc(N)c3)cc2c1` gave NSD2 HMT inh 9, ARNT TACC3 PPI -5, SR-BI uptake up -16, HGIII-sPLA2 inh 25*, SR-BI HDL uptake 16, hGIII sPLA2 conf 4 and BODIPY interf 4.
